Test results: ChEMBL document CHEMBL4364291, “Benzylideneacetone Derivatives Inhibit Osteoclastogenesis and Activate Osteoblastogenesis Independently Based on Specific Structure-Activity Relationship” (J Med Chem, 2019)
Activity calls are given as the source filed them. The rule behind the calls is not given here.

Experiments:
BMDM [1] = experiment: Inhibition of RANKL-induced osteoclastogenesis in C57BL/6 mouse bone marrow macrophages assessed as increase in NFkappaB expression at 0.5 uM measured over 5 days by Western blot analysis; assay type: functional, cell-based
In short: (§1)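 C57BL/6 BMM were grown with M-CSF plus RANKL over the course of osteoclastogenesis, treated at 0.5 or 10 μM. NF-κB and NFATc1 were followed by Western blot. The negative control was M-CSF only.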

BMDM [2] = experiment: Inhibition of RANKL-induced osteoclastogenesis in C57BL/6 mouse bone marrow macrophages assessed as reduction in NFATc1 expression at 0.5 uM measured over 5 days by Western blot analysis; assay type: functional, cell-based; in short: as §1
BMDM [3] = experiment: Effect on NFkappaB expression in M-CSF induced C57BL/6 mouse bone marrow macrophages at 0.5 uM measured over 5 days by Western blot analysis; assay type: functional, cell-based
In short: (§2)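 C57BL/6 BMM were proliferated with M-CSF alone without RANKL and treated at 0.5 or 10 μM. NF-κB expression was followed over time by Western blot.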

BMDM [4] = experiment: Suppression of NFATc1 expression in M-CSF induced C57BL/6 mouse bone marrow macrophages at 0.5 uM measured over 5 days by Western blot analysis; assay type: functional, cell-based
In short: (§3)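 C57BL/6 BMM were kept proliferating with M-CSF in the absence of RANKL and treated with compound (0.5 or 10 μM). NFATc1 expression was followed over the culture period by Western blot.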

Mus musculus [5] = experiment: Antiosteoporotic activity in ddY mouse model of OVX-induced osteoporosis assessed as increase in cross-sectional thickness in femur bone at 1 mg/kg, po administered once daily via gavage for 4 weeks by microcomputed tomographic analysis; assay type: functional, organism-based
In short: (§4)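 Female ddY mice were ovariectomized. Oral gavage began 1 week after surgery and ran once daily for 28 d. Vehicle was 300 μL PBS containing 0.5% (v/v) DMSO, also given to sham and OVX controls. Mice were then euthanized and femur and tibia fixed for CT imaging. Values are mean ± SD of four mice.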

Mus musculus [6] = experiment: Antiosteoporotic activity in ddY mouse model of OVX-induced osteoporosis assessed as increase in trabecular thickness in femur bone at 1 mg/kg, po administered once daily via gavage for 4 weeks by microcomputed tomographic analysis; assay type: functional, organism-based; in short: as §4
MC3T3-E1 [7] = experiment: Induction of osteoblast differentiation in mouse MC3T3-E1 cells co-cultured with C57BL/6 mouse bone marrow macrophages assessed as activation of ALP production at 10 uM measured on day 14 relative to control; assay type: functional
In short: (§5)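 MC3T3-E1 cells were cocultured with C57BL/6 BMM in differentiation factors for both cell types, with 10 μM compound, and grown for 21 d. ALP production was measured at 7, 14 and 21 d after coculture induction, relative to untreated cells.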

[8] = Inhibition of M-CSF/RANKL-induced osteoclast differentiation in C57BL/6 mouse bone marrow macrophage assessed as reduction in bone resorption at 7.8 uM treated for 3 days starting from 6 days post M-CSF/RANKL-stimulation by europium-conjugated collagen based time-resolved fluorescence assay relative to control; assay type: functional, BMDM; parameters: scale not given: the % may be the effect or the level left
In short: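 Mature multinucleated osteoclasts differentiated from C57BL/6 BMM were exposed to compound for 3 d in a bone resorption assay. Resorption was compared with untreated mature osteoclasts.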

MC3T3-E1 [9] = experiment: Induction of osteoblast differentiation in mouse MC3T3-E1 cells co-cultured with C57BL/6 mouse bone marrow macrophages assessed as activation of ALP production at 10 uM measured on day 7 relative to control; assay type: functional; in short: as §5
MC3T3-E1 [10] = experiment: Induction of osteoblast differentiation in mouse MC3T3-E1 cells co-cultured with C57BL/6 mouse bone marrow macrophages assessed as activation of ALP production at 10 uM measured on day 21 relative to control; assay type: functional; in short: as §5
MC3T3-E1 [11] = experiment: Induction of osteoblast differentiation in mouse MC3T3-E1 cells assessed as increase in osteocalcin expression at 50 uM after 14 days by Western blot analysis relative to control; assay type: functional
In short: (§6)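 MC3T3-E1 cells were differentiated with osteoblast differentiation factors, with or without 50 μM compound, for 21 d. The negative control lacked differentiation factors. Osteocalcin in culture medium was measured by Western blot at 7, 14 and 21 d. Values are mean ± SD of three independent experiments.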

MC3T3-E1 [12] = experiment: Induction of osteoblast differentiation in mouse MC3T3-E1 cells assessed as increase in osteocalcin expression at 50 uM after 21 days by Western blot analysis relative to control; assay type: functional; in short: as §6
BMDM [13] = experiment: Inhibition of M-CSF/RANKL-induced osteoclast differentiation in C57BL/6 mouse bone marrow macrophages co-cultured with mouse MC3T3-E1 at 10 uM measured on day 14; assay type: functional, cell-based
BMDM [14] = experiment: Inhibition of M-CSF/RANKL-induced osteoclast differentiation in C57BL/6 mouse bone marrow macrophages co-cultured with mouse MC3T3-E1 at 10 uM measured on day 21; assay type: functional, cell-based
MC3T3-E1 [15] = experiment: Induction of osteoblast differentiation in ascorbic acid/beta-glycerophosphate-induced mouse MC3T3-E1 cells co-cultured with C57BL/6 mouse bone marrow macrophages assessed as increase in osteocalcin expression at 10 uM measured on day 21 by Western blot analysis; assay type: functional, cell-based
In short: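 MC3T3-E1 and C57BL/6 BMM cocultures were given osteoblast plus osteoclast differentiation factors, with or without 10 μM compound, for 21 d. The negative control had M-CSF only. Osteocalcin in culture medium was quantified by Western blot at 7, 14 and 21 d.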

BMDM [16] = experiment: Inhibition of RANKL-induced osteoclastogenesis in C57BL/6 mouse bone marrow macrophages assessed as effect on NFATc1 expression at 10 uM measured over 5 days by Western blot analysis; assay type: functional, cell-based; in short: as §1
BMDM [17] = experiment: Effect on NFkappaB expression in M-CSF induced C57BL/6 mouse bone marrow macrophages at 10 uM measured over 5 days by Western blot analysis; assay type: functional, cell-based; in short: as §2
BMDM [18] = experiment: Suppression of NFATc1 expression in M-CSF induced C57BL/6 mouse bone marrow macrophages at 10 uM measured over 5 days by Western blot analysis; assay type: functional, cell-based; in short: as §3
MC3T3-E1 [19] = experiment: Induction of osteoblast differentiation in ascorbic acid/beta-glycerophosphate-induced mouse MC3T3-E1 cells assessed as increase in RUNX2 expression at 50 uM after 7 days by Western blot analysis relative to control; assay type: functional
In short: (§7)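 MC3T3-E1 cells were induced with osteoblast differentiation factors, with or without 50 μM compound, for 21 d. Cells were harvested at 7, 14 and 21 d and RUNX2 was quantified by Western blot against untreated differentiated cells. The negative control lacked differentiation factors. Values are mean ± SD of three independent experiments.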

MC3T3-E1 [20] = experiment: Induction of osteoblast differentiation in mouse ascorbic acid/beta-glycerophosphate-induced MC3T3-E1 cells assessed as increase in RUNX2 expression at 50 uM after 21 days by Western blot analysis relative to control; assay type: functional; in short: as §7
[21] = Cytotoxicity against mouse NIH/3T3 cells after 24 hrs by MTT assay; assay type: cell-based, NIH3T3; settings: read-out: LD50
In short: (§8)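 Cells were maintained in DMEM at 37 °C under 5% CO2. Growth and survival were estimated by MTT assay, and the value is reported as LD50.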

AGS = experiment: Antiproliferative activity against human AGS cells after 24 hrs by MTT assay; assay type: functional; settings: read-out: LD50 (the source's name)
PC-3 = experiment: Antiproliferative activity against human PC3 cells after 24 hrs by MTT assay; assay type: functional; settings: PC-3, 24 h, read-out: LD50 (the source's name); in short: as §8
B16-F10 = experiment: Antiproliferative activity against mouse B16F10 cells after 24 hrs by MTT assay; assay type: functional; settings: B16-F10, 24 h, read-out: LD50 (the source's name); in short: as §8

In the case of `COc1ccc(/C=C/C(C)=O)cc1O`, the inhibition (BMDM [1]) is reported as “Active”, the inhibition (BMDM [2]) is reported as “Active” and the Activity (BMDM [3]) is reported as “inactive”. For the same compound, the Activity (BMDM [4]) was “Active”, the Activity (Mus musculus [5]) was “Active” and the Activity (Mus musculus [6]) was “Active”.
With `CC(=O)/C=C/c1ccc(O)c(O)c1` the Activity (MC3T3-E1 [7]) was 110%, the Activity [8] was “<=59%” and the Activity (MC3T3-E1 [9]) was 100%. The Activity (MC3T3-E1 [10]) was 100%, the “fold change (FC)” value (MC3T3-E1 [11]) was 4.1 and the “fold change (FC)” value (MC3T3-E1 [12]) was 2. The inhibition (BMDM [13]) was “Active”, the inhibition (BMDM [14]) was “Active” and the Activity (MC3T3-E1 [15]) was “Active”. For the same compound, the inhibition (BMDM [16]) was “inactive”, the Activity (BMDM [17]) was “inactive” and the Activity (BMDM [18]) was “Active”. The “fold change (FC)” value (MC3T3-E1 [19]) was 1.7, the “fold change (FC)” value (MC3T3-E1 [20]) was 3.2 and the CC50 at 24 h [21] was greater than 5000 µM. For the same compound, the CC50 (AGS) was 60 µM, the CC50 (PC-3) was 66 µM and the CC50 (B16-F10) was 65 µM.
